Experimental data: ChEMBL document CHEMBL1147762, “A new chemical tool for exploring the physiological function of the PDE2 isozyme” (Bioorg Med Chem Lett, 2006)

Legend:
[1] = molecular target: 5-hydroxytryptamine receptor 4 (Homo sapiens) (UniProt Q13639); test: Percentage binding to serotonin 5HT4 at 10 uM
[2] = molecular target: Voltage-gated L-type calcium channel (Homo sapiens, UniProt Q13936+Q13698+Q01668+O60840); test: Percentage binding to Ca2+ channel L at 10 uM; assay type: protein assay
Phosphodiesterase 1 = Phosphodiesterase 1 (Homo sapiens, UniProt P54750+Q01064+Q14123); test: Inhibitory activity against PDE1 by scintillation proximity assay; assay type: protein assay
Procedure, shortened: (§1)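 Phosphodiesterase inhibition run as a scintillation proximity assay, with enzyme at a concentration in the linear range. Final substrate was 1 µM, below one-third of the enzyme K_M, so that IC50 approximates Ki. Values are means of n experiments with standard deviation.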

[3] = molecular target: Dual specificity mitogen-activated protein kinase kinase 1 (Homo sapiens) (UniProt Q02750); test: Inhibition of MKK1 at 10 uM
[4] = molecular target: Adrenergic receptor alpha-2 (Homo sapiens) (UniProt P08913+P18825+P18089); test: Percentage binding to adrenergic alpha-2 receptor at 10 uM; assay type: protein assay
[5] = molecular target: Type-1 angiotensin II receptor (Homo sapiens) (UniProt P30556); test: Percentage binding to angiotensin II type1 receptor at 10 uM
[6] = molecular target: cAMP-dependent protein kinase (PKA) (Homo sapiens) (UniProt P22694+P17612+P22612); test: Inhibition of PKA at 10 uM; assay type: protein assay
[7] = molecular target: MAP kinase-activated protein kinase 5 (Homo sapiens) (UniProt Q8IW41); test: Inhibition of PRAK at 10 uM
[8] = molecular target: 3-phosphoinositide-dependent protein kinase 1 (Homo sapiens) (UniProt O15530); test: Inhibition of PDK1 at 10 uM
3-phosphoinositide-dependent protein kinase 1 (Homo sapiens), sequence (O15530 whole entry, looked up): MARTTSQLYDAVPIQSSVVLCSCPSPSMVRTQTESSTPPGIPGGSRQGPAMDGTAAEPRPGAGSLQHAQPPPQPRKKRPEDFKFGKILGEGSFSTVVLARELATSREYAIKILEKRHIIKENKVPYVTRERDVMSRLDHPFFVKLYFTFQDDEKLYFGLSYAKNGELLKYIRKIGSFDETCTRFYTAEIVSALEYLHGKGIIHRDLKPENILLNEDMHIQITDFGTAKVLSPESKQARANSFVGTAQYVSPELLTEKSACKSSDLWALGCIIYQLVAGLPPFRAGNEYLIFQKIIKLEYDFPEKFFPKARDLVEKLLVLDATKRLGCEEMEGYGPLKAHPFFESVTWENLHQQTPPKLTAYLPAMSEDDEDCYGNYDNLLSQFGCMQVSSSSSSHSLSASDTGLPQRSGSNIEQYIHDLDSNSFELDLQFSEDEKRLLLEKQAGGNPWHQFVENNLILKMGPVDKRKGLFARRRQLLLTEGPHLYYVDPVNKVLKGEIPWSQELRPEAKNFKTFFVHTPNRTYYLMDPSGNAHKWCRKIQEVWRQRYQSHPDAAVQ

[9] = molecular target: Glycogen synthase kinase-3 beta (Homo sapiens) (UniProt P49841); test: Inhibition of GSK3-beta at 10 uM
[10] = molecular target: Serine/threonine-protein kinase Nek6 (Homo sapiens) (UniProt Q9HC98); test: Inhibition of NEK6 at 10 uM
[11] = molecular target: Glucocorticoid receptor (Homo sapiens) (UniProt P04150); test: Percentage binding to glucocorticord receptor at 10 uM
[12] = molecular target: Platelet-activating factor receptor (Homo sapiens) (UniProt P25105); test: Percentage binding to PAF at 10 uM
[13] = molecular target: Serine/threonine-protein kinase Chk1 (Homo sapiens) (UniProt O14757); test: Inhibition of CHK1 at 10 uM
[14] = molecular target: cAMP and cAMP-inhibited cGMP 3',5'-cyclic phosphodiesterase 10A (Homo sapiens, UniProt Q9Y233); test: Inhibitory activity against PDE10 by scintillation proximity assay; procedure, shortened: as §1
cAMP and cAMP-inhibited cGMP 3',5'-cyclic phosphodiesterase 10A, sequence (Q9Y233 whole entry): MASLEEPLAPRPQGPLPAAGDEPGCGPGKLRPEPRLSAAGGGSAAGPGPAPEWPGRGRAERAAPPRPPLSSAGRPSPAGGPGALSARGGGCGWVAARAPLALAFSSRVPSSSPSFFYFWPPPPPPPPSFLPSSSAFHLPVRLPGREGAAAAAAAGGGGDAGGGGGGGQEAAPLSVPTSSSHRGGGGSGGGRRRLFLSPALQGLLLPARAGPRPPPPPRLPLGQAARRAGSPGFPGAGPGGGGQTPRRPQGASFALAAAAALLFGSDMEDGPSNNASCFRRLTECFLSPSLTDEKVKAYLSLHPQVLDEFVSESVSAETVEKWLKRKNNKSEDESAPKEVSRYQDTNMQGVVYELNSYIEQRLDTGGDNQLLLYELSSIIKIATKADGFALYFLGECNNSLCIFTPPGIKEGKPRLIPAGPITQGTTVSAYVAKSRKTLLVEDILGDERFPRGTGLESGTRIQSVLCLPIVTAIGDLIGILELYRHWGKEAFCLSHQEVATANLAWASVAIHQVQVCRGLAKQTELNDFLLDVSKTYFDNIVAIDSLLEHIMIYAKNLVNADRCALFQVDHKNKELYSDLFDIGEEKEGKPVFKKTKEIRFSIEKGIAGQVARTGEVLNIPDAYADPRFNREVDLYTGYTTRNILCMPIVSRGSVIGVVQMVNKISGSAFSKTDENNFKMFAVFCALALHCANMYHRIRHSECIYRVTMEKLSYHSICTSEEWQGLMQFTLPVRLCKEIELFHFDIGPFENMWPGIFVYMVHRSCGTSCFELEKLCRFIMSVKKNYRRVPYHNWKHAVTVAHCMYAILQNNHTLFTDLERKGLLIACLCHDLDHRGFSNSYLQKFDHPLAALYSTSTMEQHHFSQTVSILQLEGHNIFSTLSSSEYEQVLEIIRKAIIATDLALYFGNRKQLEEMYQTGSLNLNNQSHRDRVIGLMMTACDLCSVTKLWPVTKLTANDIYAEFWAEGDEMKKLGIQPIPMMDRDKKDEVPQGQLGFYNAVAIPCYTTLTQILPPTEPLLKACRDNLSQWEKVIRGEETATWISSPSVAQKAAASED

[15] = Percentage binding to neuronal NACHR at 10 uM
Procedure, shortened: (§2)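 Single-concentration screen within a panel of 54 receptors and ion channels, measuring binding or interaction at each target.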

[16] = molecular target: D(4) dopamine receptor (Homo sapiens) (UniProt P21917); test: Percentage binding to dopamine D4 at 10 uM
[17] = molecular target: Voltage-dependent L-type calcium channel subunit alpha-1D (Homo sapiens) (UniProt Q01668); test: Percentage binding to Ca2+ channel D at 10 uM; procedure, shortened: as §2
Voltage-dependent L-type calcium channel subunit alpha-1D (Homo sapiens), sequence (Q01668 whole entry): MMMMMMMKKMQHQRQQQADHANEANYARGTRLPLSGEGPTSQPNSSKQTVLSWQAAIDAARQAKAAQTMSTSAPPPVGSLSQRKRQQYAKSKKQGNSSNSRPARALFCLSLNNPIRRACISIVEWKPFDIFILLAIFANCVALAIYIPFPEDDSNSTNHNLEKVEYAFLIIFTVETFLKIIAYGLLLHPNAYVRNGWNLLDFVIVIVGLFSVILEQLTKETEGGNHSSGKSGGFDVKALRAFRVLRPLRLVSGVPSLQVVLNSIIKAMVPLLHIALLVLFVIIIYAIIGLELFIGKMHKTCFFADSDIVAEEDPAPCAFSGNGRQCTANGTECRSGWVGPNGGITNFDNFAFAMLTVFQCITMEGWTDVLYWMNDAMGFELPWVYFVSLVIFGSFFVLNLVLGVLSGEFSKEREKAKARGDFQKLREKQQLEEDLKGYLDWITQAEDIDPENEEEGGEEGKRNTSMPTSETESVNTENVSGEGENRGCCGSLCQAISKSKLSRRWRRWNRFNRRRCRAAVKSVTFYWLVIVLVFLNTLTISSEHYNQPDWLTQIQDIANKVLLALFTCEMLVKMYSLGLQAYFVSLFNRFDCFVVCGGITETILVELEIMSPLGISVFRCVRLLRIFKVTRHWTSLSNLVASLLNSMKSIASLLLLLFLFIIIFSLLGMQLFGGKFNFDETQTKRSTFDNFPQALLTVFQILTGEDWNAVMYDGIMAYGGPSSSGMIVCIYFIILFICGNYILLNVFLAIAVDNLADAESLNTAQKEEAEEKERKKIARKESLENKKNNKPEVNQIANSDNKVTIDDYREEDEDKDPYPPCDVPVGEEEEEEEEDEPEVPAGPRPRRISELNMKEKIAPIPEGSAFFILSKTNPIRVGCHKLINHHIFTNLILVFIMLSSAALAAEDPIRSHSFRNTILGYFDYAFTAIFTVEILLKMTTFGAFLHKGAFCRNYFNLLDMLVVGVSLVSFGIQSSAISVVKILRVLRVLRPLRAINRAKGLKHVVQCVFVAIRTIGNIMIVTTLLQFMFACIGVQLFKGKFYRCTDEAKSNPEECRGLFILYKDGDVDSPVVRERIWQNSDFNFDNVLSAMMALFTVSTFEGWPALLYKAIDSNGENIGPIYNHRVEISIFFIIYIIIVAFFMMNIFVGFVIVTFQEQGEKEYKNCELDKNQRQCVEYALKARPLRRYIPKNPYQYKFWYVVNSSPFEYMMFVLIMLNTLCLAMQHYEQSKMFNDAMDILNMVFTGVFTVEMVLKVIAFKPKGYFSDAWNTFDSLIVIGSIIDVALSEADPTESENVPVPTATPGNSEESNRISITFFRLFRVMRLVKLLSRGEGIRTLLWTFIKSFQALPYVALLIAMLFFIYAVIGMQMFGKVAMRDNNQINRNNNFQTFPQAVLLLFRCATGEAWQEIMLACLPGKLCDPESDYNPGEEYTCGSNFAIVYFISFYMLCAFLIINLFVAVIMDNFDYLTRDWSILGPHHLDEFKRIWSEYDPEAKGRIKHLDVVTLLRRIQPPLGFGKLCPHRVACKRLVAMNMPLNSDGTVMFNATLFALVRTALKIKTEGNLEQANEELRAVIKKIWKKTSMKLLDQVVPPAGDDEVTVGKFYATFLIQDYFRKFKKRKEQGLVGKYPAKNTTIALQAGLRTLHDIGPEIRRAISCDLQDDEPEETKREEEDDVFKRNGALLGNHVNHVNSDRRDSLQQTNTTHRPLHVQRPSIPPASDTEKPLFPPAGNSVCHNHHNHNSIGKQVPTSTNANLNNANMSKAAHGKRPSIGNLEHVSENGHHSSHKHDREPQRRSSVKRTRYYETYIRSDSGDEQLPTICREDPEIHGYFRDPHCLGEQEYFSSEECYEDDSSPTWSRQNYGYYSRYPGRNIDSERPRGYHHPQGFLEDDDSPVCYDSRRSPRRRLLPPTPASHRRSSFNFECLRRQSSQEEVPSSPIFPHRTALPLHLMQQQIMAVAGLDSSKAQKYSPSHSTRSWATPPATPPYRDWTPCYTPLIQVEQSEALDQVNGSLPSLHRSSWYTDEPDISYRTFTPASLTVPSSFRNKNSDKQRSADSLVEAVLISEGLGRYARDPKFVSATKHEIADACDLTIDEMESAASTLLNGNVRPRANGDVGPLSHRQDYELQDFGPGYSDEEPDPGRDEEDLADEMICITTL

[18] = molecular target: Beta-2 adrenergic receptor (Homo sapiens) (UniProt P07550); test: Percentage binding to adrenergic beta-2 receptor at 10 uM
[19] = molecular target: Substance-P receptor (Homo sapiens) (UniProt P25103); test: Percentage binding to neurokinin K1 at 10 uM
Substance-P receptor (Homo sapiens), sequence (P25103 whole entry): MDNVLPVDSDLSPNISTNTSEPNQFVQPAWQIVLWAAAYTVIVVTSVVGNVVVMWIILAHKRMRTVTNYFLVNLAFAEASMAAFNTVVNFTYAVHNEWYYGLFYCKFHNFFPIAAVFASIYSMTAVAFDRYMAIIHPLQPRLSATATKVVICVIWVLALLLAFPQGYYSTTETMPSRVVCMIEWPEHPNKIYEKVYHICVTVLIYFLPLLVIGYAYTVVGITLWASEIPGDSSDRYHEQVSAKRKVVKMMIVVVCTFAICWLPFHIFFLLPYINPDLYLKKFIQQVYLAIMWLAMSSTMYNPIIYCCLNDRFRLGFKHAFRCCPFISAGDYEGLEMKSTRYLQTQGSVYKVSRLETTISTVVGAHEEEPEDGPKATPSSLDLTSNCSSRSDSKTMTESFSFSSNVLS

[20] = molecular target: Mitogen-activated protein kinase 1 (Homo sapiens) (UniProt P28482); test: Inhibition of MAPK2 at 10 uM
[21] = molecular target: Adenosine receptor A3 (Homo sapiens) (UniProt P0DMS8); test: Percentage binding to adenosine A3 receptor at 10 uM
Adenosine receptor A3 (Homo sapiens), sequence (P0DMS8 whole entry): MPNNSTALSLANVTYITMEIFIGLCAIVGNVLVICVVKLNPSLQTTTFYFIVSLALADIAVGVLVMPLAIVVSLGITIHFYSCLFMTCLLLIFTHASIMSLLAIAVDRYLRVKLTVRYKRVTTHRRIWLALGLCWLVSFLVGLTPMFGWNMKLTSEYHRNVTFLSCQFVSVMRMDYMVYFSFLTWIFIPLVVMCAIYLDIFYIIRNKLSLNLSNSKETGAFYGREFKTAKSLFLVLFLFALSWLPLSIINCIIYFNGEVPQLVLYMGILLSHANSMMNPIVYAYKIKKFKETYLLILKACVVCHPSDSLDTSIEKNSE

[22] = molecular target: 5-hydroxytryptamine receptor 1A (Homo sapiens) (UniProt P08908); test: Percentage binding to serotonin 5HT1A at 10 uM
[23] = molecular target: Acetylcholine receptor; alpha1/beta1/delta/gamma (Homo sapiens) (UniProt P02708+P07510+P11230+Q07001); test: Percentage binding to muscle NACHR at 10 uM; assay type: tissue-based; conditions: Muscle tissue

5-hydroxytryptamine receptor 4 (Homo sapiens), sequence (Q13639 whole entry): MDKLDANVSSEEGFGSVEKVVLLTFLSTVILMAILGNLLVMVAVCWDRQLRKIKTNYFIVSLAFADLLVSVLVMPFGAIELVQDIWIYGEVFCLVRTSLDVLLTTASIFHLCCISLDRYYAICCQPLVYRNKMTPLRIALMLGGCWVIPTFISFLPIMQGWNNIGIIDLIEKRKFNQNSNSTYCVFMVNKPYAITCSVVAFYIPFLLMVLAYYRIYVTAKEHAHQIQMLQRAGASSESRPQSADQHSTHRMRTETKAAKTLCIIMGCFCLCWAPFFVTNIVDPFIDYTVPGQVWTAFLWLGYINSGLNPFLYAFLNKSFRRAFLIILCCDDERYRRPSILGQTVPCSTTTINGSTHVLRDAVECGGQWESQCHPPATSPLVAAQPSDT

Activity [1]: 0%
Activity [2]: 0%
IC50 (Phosphodiesterase 1): > 16 µM
inhibition [3]: 0%
Activity [4]: 16%
Activity [5]: 11%
inhibition [6]: 16%
inhibition [7]: 28%
inhibition [8]: 0%
inhibition [9]: 16%
inhibition [10]: 7%
Activity [11]: 0%
Activity [12]: 21%
inhibition [13]: 0%
IC50 [14]: > 16 µM
Activity [15]: 7%
Activity [16]: 0%
Activity [17]: 0%
Activity [18]: 12%
Activity [19]: 0%
inhibition [20]: 12%
Activity [21]: 35%
Activity [22]: 23%
Activity [23]: 0%
SMILES: CN1C(=O)C(C(=O)Nc2nncs2)c2cc3occc3cc21 (centres undefined)
